Data: article PMC3152441 (Chemistry & biology, 2011)

What was measured:
TLR9 = molecular target: T1, TLR9 (Homo sapiens, UniProt Q9NR96); assay: 697 pre-B leukemia cells NF-κB-luciferase reporter, CpG DNA; type: cell-based; conditions: 697 cells, 10 μM compound, 5 μM ODN2006, 24h
T1 sequence (Q9NR96 26-1032): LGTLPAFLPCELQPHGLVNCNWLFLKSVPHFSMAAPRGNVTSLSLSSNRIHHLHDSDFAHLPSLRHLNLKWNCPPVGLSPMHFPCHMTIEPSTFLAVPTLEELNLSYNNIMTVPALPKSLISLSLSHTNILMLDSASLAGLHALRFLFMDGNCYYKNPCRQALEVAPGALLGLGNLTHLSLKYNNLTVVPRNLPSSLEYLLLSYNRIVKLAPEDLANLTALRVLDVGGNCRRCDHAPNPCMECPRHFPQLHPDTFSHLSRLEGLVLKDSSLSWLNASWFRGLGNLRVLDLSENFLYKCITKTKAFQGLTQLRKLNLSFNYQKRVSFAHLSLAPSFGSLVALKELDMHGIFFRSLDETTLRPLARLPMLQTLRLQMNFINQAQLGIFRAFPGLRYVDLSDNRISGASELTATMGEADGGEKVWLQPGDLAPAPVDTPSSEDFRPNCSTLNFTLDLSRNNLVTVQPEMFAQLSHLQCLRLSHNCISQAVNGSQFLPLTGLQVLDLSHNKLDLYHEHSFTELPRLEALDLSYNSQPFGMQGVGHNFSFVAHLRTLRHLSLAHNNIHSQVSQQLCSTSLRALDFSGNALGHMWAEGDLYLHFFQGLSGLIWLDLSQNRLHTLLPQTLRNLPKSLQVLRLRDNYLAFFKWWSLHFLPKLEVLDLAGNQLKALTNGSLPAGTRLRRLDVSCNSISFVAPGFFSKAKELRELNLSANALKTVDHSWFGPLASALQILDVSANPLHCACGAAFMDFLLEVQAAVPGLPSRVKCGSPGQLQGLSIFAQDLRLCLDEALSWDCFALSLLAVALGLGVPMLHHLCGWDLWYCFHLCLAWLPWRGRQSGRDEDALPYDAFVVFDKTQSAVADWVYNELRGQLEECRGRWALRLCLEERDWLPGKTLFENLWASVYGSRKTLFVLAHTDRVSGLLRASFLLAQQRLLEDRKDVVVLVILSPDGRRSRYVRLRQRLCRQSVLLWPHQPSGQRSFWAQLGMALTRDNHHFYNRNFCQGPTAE
In short: (§1)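 697 cells stably carrying an NF-κB-luciferase reporter were cultured with or without 10 μM test compound plus inducer: 100 ng/ml BAFF or 5 μM ODN2006 as TLR9 ligand. Luciferase activity was read 24 h later. Mean ± SD, n=3.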

[1] = tested on: NF-κB, MAPK and Akt signalings; assay: γ-tri-DAP-dependent signaling; type: cell-based
[2] = tested on: non-canonical NF-κB activation induced by BAFF; assay: 697 pre-B leukemia cells NF-κB-luciferase reporter, BAFF; type: cell-based; conditions: 697 cells, 10 μM compound, 100 ng/ml BAFF, 24h
In short: as §1

IκBα = assay: γ-tri-DAP-induced expression of NF-κB target gene IκBα; type: cell-based
NOD1 signaling = assay: Gene transfection experiments in HEK 293T-NF-κB-luciferase cells; type: cell-based
In short: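 HEK293T NF-κB-luciferase cells were transfected with NOD1, RIP2, XIAP or GFP plasmids in various combinations. After 24 h, cells were cultured ± 3.5 μg/ml γ-tri-DAP, ± 10 μM test compound, or both, for 24 h. Luciferase was normalised to GFP-transfected cells (100%). Mean ± SD, n=4.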

Bcl-XL and Bid = assay: Ni/NTA pull-down of purified His6-tagged control proteins; conditions: purified protein, 20 μM compound
In short: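 Purified His6-Bcl-XL or His6-Bid (≈0.4 ug) was pre-incubated 60 min with 20 μM test compound, with DMSO as control. Ni-NTA agarose beads were added and incubated overnight at 4°C. Pulled-down protein was immunoblotted with anti-His antibody. Bands were quantified relative to the DMSO control.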

TLR1, 2, 4, 5, 6 and 8 = assay: THP.1 macrophage NF-κB/AP-1-inducible SEAP reporter, TLR agonists; type: cell-based, Human; conditions: 5 μM compound, 24 h, PMA-differentiated THP.1
In short: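 PMA-differentiated THP.1 cells carrying NF-κB-driven SEAP were cultured ± 5 μM test compound with TLR inducers: 0.5 μg/ml Pam3CSK4, heat-killed Listeria monocytogenes (HKLM), 1 μg/ml FSL-1, 0.5 μg/ml LPS, 0.5 μg/ml flagellin or 1 μg/ml ssRNA40. Supernatant SEAP was measured after 24 h, as % of inducer alone. Mean ± SEM, n=2.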

inflammasomes = assay: IL-1β secretion induced by inflammasome activators; type: cell-based; conditions: 5 μM compound; MSU, poly(dA:dT), LPS plus ATP, S. typhimurium
In short: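 RAW264.7 macrophages were treated with 5 μM test compound, with LPS pre-treatment to induce pro-IL-1β synthesis. Supernatants were taken at 2 h (Salmonella) or 4 h (others). IL-1β by ELISA. Mean ± SD, n=3.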

NOD2 = NOD2 (Homo sapiens, UniProt Q9HC29); assay: Subcellular fractionation of MCF-7 cells stably expressing epitope-tagged NOD2; type: cell-based; conditions: MCF-7 cells expressing NOD2
Sequence of NOD2 (Q9HC29 whole entry): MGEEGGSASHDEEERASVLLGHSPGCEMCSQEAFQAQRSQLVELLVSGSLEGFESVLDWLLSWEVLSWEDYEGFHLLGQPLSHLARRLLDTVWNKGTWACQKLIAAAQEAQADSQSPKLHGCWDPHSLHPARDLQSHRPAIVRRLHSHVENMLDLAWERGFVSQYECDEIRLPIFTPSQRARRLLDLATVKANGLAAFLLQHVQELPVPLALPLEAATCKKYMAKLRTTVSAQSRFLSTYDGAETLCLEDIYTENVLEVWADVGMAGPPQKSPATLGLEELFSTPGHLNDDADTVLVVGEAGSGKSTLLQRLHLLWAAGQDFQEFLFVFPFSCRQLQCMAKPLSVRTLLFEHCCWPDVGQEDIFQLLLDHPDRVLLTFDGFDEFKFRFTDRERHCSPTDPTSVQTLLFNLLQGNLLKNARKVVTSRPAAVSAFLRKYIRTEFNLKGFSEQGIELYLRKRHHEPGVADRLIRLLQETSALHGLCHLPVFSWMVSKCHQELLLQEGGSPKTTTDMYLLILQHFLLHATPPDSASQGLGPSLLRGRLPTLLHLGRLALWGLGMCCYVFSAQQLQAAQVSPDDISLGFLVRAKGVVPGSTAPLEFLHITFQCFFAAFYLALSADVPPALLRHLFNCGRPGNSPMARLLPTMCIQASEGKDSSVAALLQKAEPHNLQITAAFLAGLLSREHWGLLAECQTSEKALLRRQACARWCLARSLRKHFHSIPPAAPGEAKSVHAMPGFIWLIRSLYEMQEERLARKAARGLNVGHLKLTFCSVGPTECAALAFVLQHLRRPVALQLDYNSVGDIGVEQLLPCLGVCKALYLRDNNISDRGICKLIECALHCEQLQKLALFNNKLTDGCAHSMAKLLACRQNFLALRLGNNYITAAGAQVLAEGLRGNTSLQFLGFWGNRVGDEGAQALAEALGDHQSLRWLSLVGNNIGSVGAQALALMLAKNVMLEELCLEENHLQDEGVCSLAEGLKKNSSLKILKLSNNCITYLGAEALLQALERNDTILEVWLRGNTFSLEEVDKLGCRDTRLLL

RIG-I/MDA-5, IRF3 = assay: HEK293T ISRE-driven luciferase reporter, other interferon response stimuli; type: cell-based; conditions: 5 μM compound; poly(I:C), poly(dA:dT), Sendai virus
In short: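 HEK293T cells stably expressing an ISRE-driven luciferase reporter were cultured ± 5 μM test compound with 1 μg/ml poly(I:C) (LyoVec lipid transfection), 1 μg/ml poly(dA:dT) (LyoVec) or Sendai virus. Luciferase was measured after 24 h. Mean ± SD, n=4.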

[3] = Cell viability under diverse cell treatments; type: cell-based

In the case of `Cc1ccc(S(=O)(=O)n2c(N)nc3ccccc32)cc1` [CID-1088438], the “NF-κB activity induced by TLR9 ligand CpG DNA” value (TLR9) is reported as “did not inhibit”, the Akt survival pathway [1] is reported as “without affecting” and the “γ-tri-DAP-dependent activation of MAPK (p38 phosphorylation)” value [1] is reported as “inhibits”. The “γ-tri-DAP-dependent activation of NF-κB (IκBα phosphorylation and degradation)” value [1] was “inhibits”, the “non-canonical NF-κB activation induced by BAFF” value [2] was “not inhibited” and the “γ-tri-DAP-induced expression of IκBα at the mRNA level” value (IκBα) was “inhibited”. The “site of action in NOD1 signaling (NOD1, RIP2, XIAP transfection)” value (NOD1 signaling; 10 μM compound, 24 hrs) was “targets NOD1 signaling upstream of RIP2”, the “impact in cells over-expressing IKKγ/NEMO, MYD88, FLIP, CARD6, APAF1 or NLRC4” value (NOD1 signaling; data not shown) was “No significant impact” and the “binding of His6-tagged control proteins Bcl-XL and Bid to Ni/NTA” value (Bcl-XL and Bid) was “without affecting”. For the same compound, the “NF-κB-inducible SEAP activity induced by TLR agonists” value (TLR1, 2, 4, 5, 6 and 8) was “No inhibitory effects”, the “IL-1β secretion induced by various inflammasome activators” value (inflammasomes) was “did not inhibit” and the NOD2 compartmentalization (NOD2) was “No changes”. For the same compound, the “ISRE-driven reporter gene activity induced by other interferon response stimuli” value (RIG-I/MDA-5, IRF3) was “no inhibition” and the Cell viability [3] was “not affected”.
